This is an account of results in ChEMBL document CHEMBL3992505, “Optimization of substituted imidazobenzodiazepines as novel asthma treatments” (Eur J Med Chem, 2017).

Structures are written as SMILES. The source made the active and inactive calls. The rule behind the calls is not given here.

One data set relates to Liver. Description: Metabolic stability in human liver microsomes assessed as compound remaining at 10 uM after 1 hr by LC-MS/MS analysis. Format: ADME, microsome. Summed up:
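Compound stability was measured in human or mouse liver microsomes as percent remaining after 1 h. Data came from two independent experiments, each run in triplicate.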

Data set [1] is described as follows: Cytotoxicity in human HepG2 cells after 48 hrs by Cell-titer Glo reagent based assay. To be noted: read-out: LD50. Summed up:
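Cells (HEK293, HepG2 or BEAS2B) exposed to compounds at a range of concentrations for 48 h; viability read by Cell-Titer Glo luminescence. Normalized to DMSO (negative) and 3-dibutylamino-1-(4-hexyl-phenyl)-propan-1-one at 150 μM final in DMSO (positive).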

In data set [2] the target is T1, GABA-A receptor; alpha-1/beta-3/gamma-2 (Homo sapiens, UniProt P14867+P18507+P28472).
T1 sequence (P14867 whole entry): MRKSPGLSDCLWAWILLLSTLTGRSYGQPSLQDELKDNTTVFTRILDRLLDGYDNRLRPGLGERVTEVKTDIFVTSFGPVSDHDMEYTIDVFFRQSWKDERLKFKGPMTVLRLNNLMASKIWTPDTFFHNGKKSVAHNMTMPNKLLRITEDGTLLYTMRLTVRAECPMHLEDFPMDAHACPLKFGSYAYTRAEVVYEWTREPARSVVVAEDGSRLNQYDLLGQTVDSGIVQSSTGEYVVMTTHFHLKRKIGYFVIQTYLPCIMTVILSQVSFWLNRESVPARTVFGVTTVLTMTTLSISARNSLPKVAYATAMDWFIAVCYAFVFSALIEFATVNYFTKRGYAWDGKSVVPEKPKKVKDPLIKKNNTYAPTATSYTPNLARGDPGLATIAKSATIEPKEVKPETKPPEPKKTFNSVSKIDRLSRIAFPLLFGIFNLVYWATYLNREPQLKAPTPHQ
T1 sequence (P18507 whole entry): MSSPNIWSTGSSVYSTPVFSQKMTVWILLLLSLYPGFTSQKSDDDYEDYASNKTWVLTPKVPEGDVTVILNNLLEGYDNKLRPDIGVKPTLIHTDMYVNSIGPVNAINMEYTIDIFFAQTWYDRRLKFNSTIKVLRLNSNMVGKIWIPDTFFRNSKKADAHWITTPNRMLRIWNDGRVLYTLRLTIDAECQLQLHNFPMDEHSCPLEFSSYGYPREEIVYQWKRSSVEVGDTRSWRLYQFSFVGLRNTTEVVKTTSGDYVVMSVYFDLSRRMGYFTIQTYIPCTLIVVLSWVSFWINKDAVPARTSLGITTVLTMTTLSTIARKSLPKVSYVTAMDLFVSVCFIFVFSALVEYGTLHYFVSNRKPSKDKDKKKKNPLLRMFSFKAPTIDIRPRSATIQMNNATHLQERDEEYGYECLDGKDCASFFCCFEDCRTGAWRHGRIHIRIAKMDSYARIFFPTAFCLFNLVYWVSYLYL
T1 sequence (P28472 whole entry): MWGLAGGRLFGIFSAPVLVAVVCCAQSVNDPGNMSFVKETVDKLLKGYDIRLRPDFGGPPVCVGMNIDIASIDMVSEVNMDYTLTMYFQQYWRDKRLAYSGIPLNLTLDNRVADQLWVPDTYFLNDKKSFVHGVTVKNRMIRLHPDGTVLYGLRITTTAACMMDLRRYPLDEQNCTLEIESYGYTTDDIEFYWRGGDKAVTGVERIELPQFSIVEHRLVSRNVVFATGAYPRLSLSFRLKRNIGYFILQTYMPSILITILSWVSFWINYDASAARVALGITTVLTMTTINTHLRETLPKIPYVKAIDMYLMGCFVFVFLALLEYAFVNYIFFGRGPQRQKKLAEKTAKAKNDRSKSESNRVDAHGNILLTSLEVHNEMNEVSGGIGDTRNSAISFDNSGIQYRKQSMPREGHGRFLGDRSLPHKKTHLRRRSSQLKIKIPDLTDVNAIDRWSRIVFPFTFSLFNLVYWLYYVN
Description: Activity at GABAA alpha1beta3gamma2 receptor (unknown origin) expressed in HEK293T cells assessed as potentiation of GABA-mediated increase in channel current under holding potential at -80 mV at 1 uM by patch clamp assay. The data set is classed as cell-based.

The target of data set [3] is GABA A receptor alpha-4/beta-3/gamma-2 (Homo sapiens) (UniProt P18507+P28472+P48169). Description: Activity at GABAA alpha4beta3gamma2 receptor (unknown origin) expressed in HEK293T cells assessed as potentiation of GABA-mediated increase in channel current under holding potential at -80 mV at 1 uM by patch clamp assay. The data set is classed as cell-based.
Another data set relates to Mus musculus. The data set is described as follows: Antiasthamatic effect in BALB/c mouse model of ovalbumin-induced asthma assessed as inhibition of airway hyperresponsiveness at 40 mg/kg, ip administered 40 mins as single dose prior to measurement. Format: functional, organism-based.
For data set [4], the system named is Blood. The data set is described as follows: Half life in mouse blood at 5 mg/kg, ip by LC/MS/MS analysis. To be noted: in vivo. Format: ADME, organism-based.
Data set [5] is described as follows: Tmax in mouse brain at 5 mg/kg, ip by LC/MS/MS analysis. The data set is classed as ADME, organism-based.
The nature of data set [6]: Half life in mouse lung at 5 mg/kg, ip by LC/MS/MS analysis. Format: ADME, organism-based.
Data set [7] concerns Blood. Description: Drug metabolism in mouse blood assessed as (S)-7-Methoxy-9-oxo-11,12,13,13a-tetrahydro-9H-benzo[e]imidazo[5,1-c]pyrrolo[1,2-a][1,4]di-azepine-1-carboxylic acid formation at 5 mg/kg, ip by LC/MS/MS analysis. The note with it: in vivo. The data set is classed as ADME, organism-based.
Data set [8] has as its system Blood. Description: Cmax in mouse blood assessed as (S)-7-Methoxy-N-methyl-9-oxo-11,12,13,13a-tetrahydro-9H-benzo[e]imidazo[5,1-c]pyrrolo[1,2-a][1,4]diazepine-1-carboxamide at 5 mg/kg, ip by LC/MS/MS analysis. The data set is classed as ADME, organism-based. The arrangement: dose 5 mg/kg, route intraperitoneal. To be noted: in vivo.

`COc1ccc2c(c1)C(=O)N1CCC[C@H]1c1c(C(=O)N(C)C)ncn1-2`: the Stability in the data set on Liver is 92.4%. In addition, in data set [1], the CC50 at 48 h was greater than 400 µM. The Activity in [2] was 161 to 179%; in data set [3], 319 to 545%. Moreover, the outcome in the data set on Mus musculus was inactive. The t1/2 in the data set with Blood [4] is 8.8 min. Besides, the Tmax in [5] is 10 min. In data set [6], this compound displayed a half-life of 11.7 min. The Drug metabolism entry in the data set on Blood [7] is on record as “Metabolite_Notdetected”. For the same compound, the Cmax in the data set on Blood [8] was 1176 ng/g.
